This note sets out measurements from PubChem BioAssay.

A number with no mark means an inactive call. Records with an inconclusive call do not appear. The source made the active and inactive calls.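 How the source made its calls, unless noted: active means growth inhibition above 25% in both replicates, a cutoff set 3 SD above the mean; inconclusive means above 25% in only one replicate; inactive means the rest.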

Assay [1] in a line: S. cerevisiae growth inhibition in permissive medium (OD615), pilot counter-assay for S. cerevisiae lifespan shortening project, permissive growth control (AID 705). The settings on record: OD615, 24 h, at 10 µM, hits give high values. Summed up:
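System: Engineered DeaD yeast | Buffer or medium: SC raffinose/galactose permissive medium | Incubation: Cells pre-grown 4 h, then 24 h compound exposure, 30 °C humidified | Measured by: Absorbance (optical density) at 615 nm | Read-out: Reduction in yeast growth (OD615)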

Assay [2] can be described thus: S. cerevisiae growth inhibition in restrictive medium, OD615, pilot screen, restrictive growth control, yeast lifespan reduction project (AID 706;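 active means growth inhibition above a set limit, 3 SD over mean compound inhibition, in both replicates, cut at about 43% in these data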;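 further: modified DeaD lifespan yeast strain shifted to restrictive glucose medium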). The settings on record: OD615, 48 h, at 10 µM, hits give high values. Summed up: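 Material: modified S. cerevisiae; Medium: glucose-based CSMM-D restrictive medium; Compound dosing: one concentration, 10 µM final, 0.25% DMSO; Incubation: 48 h compound exposure at 30 °C; Measured by: OD615.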

The nature of assay [3]: doxorubicin toxicity protection in MRP-1 cells – H69AR cells, CellTiter-Glo, duplicate, MRP-1 activator project, pilot screen (AID 807;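 active means viability increase at or above a cutoff of the median across tested compounds plus 3 SD, cut at about 8.5% in these data, passing the limit was not always enough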;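 further: compound pretreatment 18-22 h then 72 h combined with doxorubicin; 0% = doxorubicin alone and 100% = vehicle without doxorubicin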). Conditions: H69AR viability with doxorubicin, CellTiter-Glo luminescence; at 10 µM; hits give high values. A general note: ATP-based viability assays read luminescence as a measure of living cells.
A short description of assay [4]: viability of HCT116 without oncogenic beta-catenin – human colon tumor cells, pilot screen (AID 823;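 active means cell viability at or below a set limit in both duplicate runs, the limit being the all-compound median minus 4 SD, cut at about 23% in these data, passing the limit was not always enough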;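 further: 0% = wells killed by 20 µM Hyamine and 100% = untreated DMSO cell wells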). Conditions: HCT116 beta-catenin knockout viability, CellTiter-Glo, 60 h; at 10 µM; hits give low values.
The nature of assay [5]: viability of PTEN-null HCT116 cells – cell-based, HCT116 clonal line, CellTiter-Glo, pilot screen (AID 824;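 active means viability at or below 27.92% in each of two runs, the all-compound median minus 4 SD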;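 further: 0% = 20 µM Hyamine control and 100% = vehicle cell control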). Conditions: HCT116 PTEN-deleted viability, 60 h, at 10 µM, hits give low values.
A short description of assay [6]: RAM pathway blockade in budding yeast – dse1pr::URA3 reporter, 5-FOA selection, pilot screen (AID 869;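 active means inhibition over a set limit, the all-compound mean plus 3 SD, in both replicate runs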;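 further: 0% = DMSO wells with no growth and 100% = 10 µM 1-NA-PP1 with full growth; RAM network block rescues cells from 5-FOA so hits raise OD615 growth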). The settings on record: S. cerevisiae dse1pr::URA3 5-FOA growth, OD615, 2 d; at 10 µM; hits give high values; strain carries analog-sensitive mutant Cbk1 kinase.
The nature of assay [7]: RAM signaling pathway blockade in yeast – S. cerevisiae, Pdr1DBD-CYC8 efflux-inhibited sensitized strain, primary screen (AID 1298;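 active means RAM network inhibition above 8.4% in each of two replicates, 3 SD over the compound average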;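 further: 0% = DMSO untreated cells without growth and 100% = 10 µM 1-NA-PP1 full growth; higher means more yeast growth rescued from 5-FOA killing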). Conditions: S. cerevisiae cbk1-as DSE1-URA3 strain, 5-FOA growth OD615, 2 d; at 50 µM; hits give high values.

A word on the viability: it is a read-out of living cells in per cent, often relative to untreated cells. In general, inhibition refers to the relative decrease from the control value, in per cent. For `COc1ccccc1NC(=O)N1CCN(c2ccccn2)CC1`, the results for the growth inhibition in assay [1] and in assay [2] were -12.1% and -7.1%, respectively. Besides, in assay [3], the viability increase was 0.85%. The results for the viability in assay [4] and in assay [5] were 103% and 104%, respectively. Also, the inhibition in assay [6] was 2.67%. In addition, the RAM network inhibition in assay [7] is 4.32%.

As to `Cc1cc(N2CCOCC2)nc(SCC(=O)c2ccccc2)n1`, the growth inhibition in assay [1] is -16.5%; in assay [2] it was -4.63%. Further, the viability increase in assay [3] was -1.98%. The viability in assay [4] was 99%; in assay [5], 91.7%. Also, the inhibition in assay [6] is 2.53%. Further, the RAM network inhibition in assay [7] is 2.06%.

`O=C(c1cccc(S(=O)(=O)N2CCCC2)c1)c1cccc(S(=O)(=O)N2CCCC2)c1`: the growth inhibition in assay [1] is -6.99%; in assay [2], -7.98%. Besides, the viability increase in assay [3] was -1.22%. The figures for the viability in assay [4] and in assay [5] were 60.7% and 56.5%, respectively. Besides, in assay [6], the inhibition was 1.09%. Moreover, the RAM network inhibition in assay [7] was 5.82%.

Regarding `CCOC(=O)c1sc(NC(=O)C2CC2)cc1C`, the growth inhibition in assay [1] was -9.29%; in assay [2], -0.985%. Also, the viability increase in assay [3] was 0.54%. Besides, the viability in assay [4] was 99.5%; in assay [5] it was 89.4%. For the same molecule, the inhibition in assay [6] is 2.37%. Also, in assay [7], the RAM network inhibition was 0.98%.

As for `CC(C)N(Cc1nc(-c2ccc(Cl)cc2)no1)C(=O)CCC1CCCC1`, the growth inhibition is -13.1% in assay [1] and -14.6% in assay [2]. Moreover, the viability increase in assay [3] was -0.03%. In addition, the viability was 70.3% in assay [4] and 74.4% in assay [5]. Moreover, the inhibition in assay [6] was 0.865%. Besides, the RAM network inhibition in assay [7] is 8.34%.

Regarding `Cn1c(=O)oc2cc(S(=O)(=O)N3CCCC(C(=O)Nc4ccc5c(c4)OCCO5)C3)ccc21` (stereo unspecified), the values for the growth inhibition in assay [1] and in assay [2] were -0.19% and -4.89%, respectively. Also, the viability increase in assay [3] was -1.81%. In addition, the viability was 89.5% in assay [4] and 90% in assay [5]. Further, in assay [6], the inhibition was 1.42%. In addition, the RAM network inhibition in assay [7] is 1.66%.

In the case of `O=C(Oc1ccnc2cc(Cl)ccc12)N1CCOCC1`, the growth inhibition is -4.51% in assay [1] and 5.71% in assay [2]. In addition, the viability increase in assay [3] is -3.29%. Moreover, the viability was 87.3% in assay [4] and 87.8% in assay [5]. The inhibition in assay [6] was 1.1%. For the same molecule, the RAM network inhibition in assay [7] was 7.61%.

Regarding `CC(=O)NCC(=O)N(c1ccccc1)C1(C(=O)NC2CCCCC2)CCCCC1`, the growth inhibition was -3.84% in assay [1] and 6.72% in assay [2]. The viability increase in assay [3] is -2.01%. The viability in assay [4] is 103%; in assay [5], 98.3%. Besides, in assay [6], the inhibition is 0.165%. Also, in assay [7], the RAM network inhibition was -0.7%.

For the molecule `O=C(O)CCCC(=O)N1CCc2cc(S(=O)(=O)N3CCc4ccccc43)ccc21`, the growth inhibition in assay [1] was -2.29%; in assay [2] it was -2.17%. The viability increase in assay [3] was -0.98%. For the same molecule, the viability in assay [4] was 90.7%; in assay [5], 91.8%. Also, the inhibition in assay [6] was 1.98%. Moreover, the RAM network inhibition in assay [7] is 1.3%.

As to `O=C(Oc1ccccc1)c1cccc(N2C(=O)CCC2=O)c1`, the growth inhibition in assay [1] was -1.76%; in assay [2], 0.85%. In addition, the viability increase in assay [3] is -1.06%. The viability in assay [4] and in assay [5] was 105% in each case. The inhibition in assay [6] was 1.27%. The RAM network inhibition in assay [7] was 1.74%.

`O=C(Nc1nc2ccccc2n1CCOc1ccc(Cl)cc1)c1ccco1`: the growth inhibition in assay [1] was 0.61%; in assay [2], -2.21%. Also, the viability increase in assay [3] was -3.5%. Besides, the viability in assay [4] was 11.8% (active); in assay [5] it was 16.8% (active). Moreover, the inhibition in assay [6] was 0.745%. The RAM network inhibition in assay [7] was 4.7%.

As to `O=C(NC12CC3CC(CC(C3)C1)C2)c1cccnc1`, the values for the growth inhibition in assay [1] and in assay [2] were -3.12% and 15.7%, respectively. In addition, the viability increase in assay [3] was -0.51%. Further, the viability in assay [4] is 104%; in assay [5], 97.7%. Also, the inhibition in assay [6] was 2.61%. Moreover, in assay [7], the RAM network inhibition is 3.7%.

With `O=C(CCS(=O)(=O)c1cccc2nonc12)N1CCCc2ccccc21`, the results for the growth inhibition in assay [1] and in assay [2] were -10.4% and -22.1%, respectively. Also, the viability increase in assay [3] was -4.61%. Further, the viability in assay [4] is 92.8%; in assay [5] it was 92.9%. Moreover, the inhibition in assay [6] was 2.08%. Besides, the RAM network inhibition in assay [7] was 8.49%.

Consider `O=C(NC(Nc1ncccn1)C(=O)c1ccccc1)c1ccccc1` (stereo unspecified), for which the growth inhibition in assay [1] is 5.63%; in assay [2], -0.54%. Further, the viability increase in assay [3] was -0.49%. The values for the viability in assay [4] and in assay [5] were 96.6% and 98.5%, respectively. For the same molecule, the inhibition in assay [6] was -0.25%. The RAM network inhibition in assay [7] is 2.01%.

As for `Cc1nnc(SCCn2c(N3CCN(c4ccccc4)CC3)nc3c2c(=O)n(C)c(=O)n3C)s1`, the growth inhibition in assay [1] is -8.87%; in assay [2] it was -18.3%. Besides, in assay [3], the viability increase is -1.99%. For the same molecule, the viability in assay [4] is 104%; in assay [5], 102%. The inhibition in assay [6] is 1.23%. For the same molecule, in assay [7], the RAM network inhibition was 2.19%.

For the molecule `COc1ccc(C2(O)CCN(C(=O)Cc3cccnc3)CC2)cc1`, the growth inhibition in assay [1] is -20.4%; in assay [2] it was -12%. Besides, the viability increase in assay [3] is 1.04%. The viability in assay [4] was 99.3%; in assay [5], 94.7%. Further, the inhibition in assay [6] was 1.03%. Further, the RAM network inhibition in assay [7] was 1.03%.

For the molecule `CCOc1ccccc1C(=O)Nc1nnc(C(C)C)s1`, the values for the growth inhibition in assay [1] and in assay [2] were 3% and -2.61%, respectively. Moreover, the viability increase in assay [3] is -4.41%. Further, the viability in assay [4] is 98.1%; in assay [5], 91.5%. Moreover, the inhibition in assay [6] is 0.55%. In addition, the RAM network inhibition in assay [7] was 2.24%.

In the case of `Cc1ccc(N2CC(c3nc4ccccc4n3C)CC2=O)cc1C` (stereo unspecified), the growth inhibition was -4.58% in assay [1] and -2.28% in assay [2]. For the same molecule, the viability increase in assay [3] was -1.22%. Also, the viability in assay [4] is 103%; in assay [5] it was 105%. In assay [6], the inhibition is 0.94%. Besides, the RAM network inhibition in assay [7] is 3.07%.
